Laboratory results from ChEMBL document CHEMBL1146282, “Novel beta-lactam derivatives: potent and selective inhibitors of the chymotrypsin-like activity of the human 20S proteasome” (Bioorg Med Chem Lett, 2007).
The source made the active and inactive calls. The rule behind the calls is not given here.

Assays:
[1] = Inhibition of chymotrypsin-like activity of human 20S proteasome
Procedure, shortened: (§1)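 Human 20S proteasome purified in-house from blood, assayed in vitro with fluorogenic AMC peptides: Suc-Leu-Leu-Val-Tyr-AMC (chymotrypsin-like), Boc-Leu-Arg-Arg-AMC (trypsin-like), Z-Leu-Leu-Glu-AMC (post-glutamyl-peptide hydrolytic-like). Hydrolysis followed by fluorescence rise (ex 355/em 460 nm). IC50 taken from initial linear rates, as inhibitor concentration halving the proteasome-catalysed hydrolysis rate.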

MDA-MB-435 = assay: Antiproliferative activity against human MDA-MB-435 cells by MTT assay; assay type: functional, cell-based
Procedure, shortened: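 MDA-MB-435 human breast carcinoma cells grown in MEM with 10% FCS, penicillin/streptomycin, 4 mM L-glutamine, 1 mM sodium pyruvate, non-essential amino acids and 20 mM Hepes. Compound exposure for 24, 48 or 72 h. Proliferation read by MTT-based CellTiter96 assay.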

Homo sapiens [2] = organism: Homo sapiens; assay: Selectivity for chymotrypsin-like activity of human 20S proteasome over trypsin-like activity of human 20S proteasome
Homo sapiens [3] = organism: Homo sapiens; assay: Inhibition of chymotrypsin at 25 uM
Homo sapiens [4] = organism: Homo sapiens; assay: Inhibition of calpain at 25 uM
Homo sapiens [5] = organism: Homo sapiens; assay: Selectivity for chymotrypsin-like activity of human 20S proteasome over post-glutamyl-peptide hydrolytic activity of human 20S proteasome
[6] = Inhibition of post-glutamyl-peptide hydrolytic activity of human 20S proteasome; procedure, shortened: as §1
Homo sapiens [7] = organism: Homo sapiens; assay: Inhibition of thrombin at 25 uM
[8] = Inhibition of trypsin-like activity of human 20S proteasome; procedure, shortened: as §1

| Structure (SMILES) | IC50 [1] | IC50 (MDA-MB-435) | Ratio (Homo sapiens [2]) | Activity (Homo sapiens [3]) | Activity (Homo sapiens [4]) | Ratio (Homo sapiens [5]) | IC50 [6] | Activity (Homo sapiens [7]) | IC50 [8] |
| --- | --- | --- | --- | --- | --- | --- | --- | --- | --- |
| COc1ccc(C[C@H](NC(=O)Cc2cccc(Oc3ccccc3)c2)C(=O)N[C@H](C(=O)N[C@@]2(Cc3ccccc3)CNC2=O)C(C)C)c(OC)c1OC | 0.17 µM |  |  |  |  |  |  |  |  |
| COc1ccc(C[C@H](NC(=O)OCc2ccccc2)C(=O)N[C@H](C(=O)N[C@]2(Cc3ccccc3)CNC2=O)C(C)C)c(OC)c1OC | 0.005 µM |  |  |  |  |  |  |  |  |
| COc1ccc(C[C@H](NC(=O)Cc2cccc(Oc3ccccc3)c2)C(=O)N[C@H](C(=O)N[C@@]2(Cc3ccccc3)CNC2=O)C(C)(C)C)c(OC)c1OC | 0.28 µM |  |  |  |  |  |  |  |  |
| CC(C)C[C@@]1(NC(=O)[C@@H](NC(=O)[C@H](Cc2ccccc2)NC(=O)Cc2cccc(Oc3ccccc3)c2)C(C)C)CNC1=O | 0.02 µM | 1.2 µM | 350 | inactive | inactive | > 350 | > 20 µM | inactive |  |
| COc1ccc(C[C@H](NC(=O)Cc2cccc(Oc3ccccc3)c2)C(=O)N[C@@H](C(=O)N[C@@]2(Cc3ccccc3)CNC2=O)C(C)(C)C)c(OC)c1OC | 0.004 µM |  |  |  |  |  |  |  |  |
| COc1ccc(C[C@H](NC(=O)OCc2ccccc2)C(=O)N[C@H](C(=O)N[C@@]2(Cc3ccccc3)CNC2=O)C(C)C)c(OC)c1OC | 1.4 µM |  |  |  |  |  |  |  |  |
| CC(C)C[C@]1(NC(=O)[C@@H](NC(=O)[C@H](Cc2ccccc2)NC(=O)Cc2cccc(Oc3ccccc3)c2)C(C)C)CNC1=O | 38 µM |  |  |  |  |  |  |  |  |
| COc1ccc(C[C@H](NC(=O)Cc2cccc(Oc3ccccc3)c2)C(=O)N[C@H](C(=O)N[C@]2(Cc3ccccc3)CNC2=O)C(C)C)c(OC)c1OC | 0.0014 µM | 0.032 µM | 350 | inactive | inactive | > 350 | > 20 µM | inactive | 19 µM |
| COc1ccc(C[C@H](NC(=O)Cc2cccc(Oc3ccccc3)c2)C(=O)N[C@H](C(=O)N[C@@]2(CC(C)C)CNC2=O)C(C)C)c(OC)c1OC | 1.3 µM |  |  |  |  |  |  |  |  |
| COc1ccc(C[C@H](NC(=O)Cc2cccc(Oc3ccccc3)c2)C(=O)N[C@H](C(=O)N[C@]2(CC(C)C)CNC2=O)C(C)C)c(OC)c1OC | 0.0025 µM | 0.034 µM | 350 | inactive | inactive | > 350 | > 100 µM | inactive | 1.1 µM |
